# Measurements as given in PMC11589143 (Nature Communications, 2024).
# Tests used:
# [1] = target: FITC-conjugated H4R3me2a peptide; experiment: MST
# [2] = tested on: HEK293T nuclear proteins (H4R3me2a interactors); experiment: Proteome-wide photoaffinity capture, dimethyl labelling, LC-MS; assay type: binding, Homo sapiens; conditions: |log2 fold change| > 2, P < 0.05; vs peptide without pLeu
# Procedure, shortened: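 HEK293T cells were lysed in RSB buffer and crude nuclei resuspended in crosslinking buffer (100 mM HEPES, 1.5 mM MgCl2, 150 mM KCl, pH 7.5). Nuclei received 100 µM biotinylated pLeu peptide in the dark, then 365 nm UV on ice. After washing and sonication, proteins were captured on streptavidin and washed stringently. Only proteins quantified in both replicates were kept, with two-tailed unpaired t-test P-values.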
# [3] = tested on: His-tagged WT Mina53; experiment: In vitro demethylation, dot blotting, WT Mina53; assay type: biochemical; conditions: 2 h at 37 °C, cofactors
# [4] = tested on: WT Mina53; experiment: LC-MS of in vitro demethylation products, WT Mina53; assay type: biochemical; conditions: high-resolution MS
# Procedure, shortened: (§1)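 Reaction mixtures were brought to 0.2% TFA and 2% acetonitrile (final) and desalted on C18 ZipTips (activated in 80% acetonitrile/0.1% TFA, equilibrated in 0.1% TFA). Separation was on an HSS T3 UPLC column with 0.1% formic acid in water versus acetonitrile/0.1% formic acid. Detection used positive-mode ESI TOF MS scanning 400-1500 m/z, and relative peptide abundance was compared.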
# [5] = tested on: inactive mutant (H179Y/D181G/H240Y) of Mina53; experiment: In vitro demethylation, dot blotting, inactive mutant Mina53; assay type: biochemical; conditions: 2 h at 37 °C, cofactors
# [6] = tested on: His-tagged Mina53; experiment: Pulldown of synthetic H4R3 peptides with purified His-tagged Mina53; assay type: binding; conditions: H4R3 peptides with different R3 modifications
# [7] = target: Mina53 (Homo sapiens, UniProt Q8IUF8); experiment: Formaldehyde release assay; assay type: biochemical; conditions: AAPT (modified NASH), ex 355 nm / em 470 nm
# Procedure, shortened: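 After the demethylation reaction, samples were TCA-precipitated and 1% Tris buffer was added. An equal volume of AAPT buffer was added to the supernatant and incubated 30 min at room temperature. Formaldehyde was quantified against a standard curve from serial dilutions of 37% formaldehyde. Km and kcat were fitted to the Michaelis-Menten equation.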
# [8] = tested on: catalytically inactive mutant Mina53; experiment: LC-MS of in vitro demethylation products, mutant Mina53; assay type: biochemical; conditions: high-resolution MS
# Procedure, shortened: as §1
# [9] = tested on: mutant Mina53 (D329A/D333A); experiment: Microscale thermophoresis, mutant Mina53; assay type: binding; conditions: MST; D333A/D329A mutant vs WT; n=3 independent assays
# Procedure, shortened: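 His-tagged Mina53 was titrated from 3 nM to 0.1 mM against 25 nM FITC-labelled H4R3me2a peptide. Mixtures were incubated 15 min in 30 mM Hepes, 150 mM NaCl, pH 7.5, then loaded into glass capillaries for microscale thermophoresis. KD was fitted from the thermophoresis response.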
# Sequence of His-tagged Mina53 (Myc-induced nuclear antigen 53), wild type (Q8IUF8 whole entry): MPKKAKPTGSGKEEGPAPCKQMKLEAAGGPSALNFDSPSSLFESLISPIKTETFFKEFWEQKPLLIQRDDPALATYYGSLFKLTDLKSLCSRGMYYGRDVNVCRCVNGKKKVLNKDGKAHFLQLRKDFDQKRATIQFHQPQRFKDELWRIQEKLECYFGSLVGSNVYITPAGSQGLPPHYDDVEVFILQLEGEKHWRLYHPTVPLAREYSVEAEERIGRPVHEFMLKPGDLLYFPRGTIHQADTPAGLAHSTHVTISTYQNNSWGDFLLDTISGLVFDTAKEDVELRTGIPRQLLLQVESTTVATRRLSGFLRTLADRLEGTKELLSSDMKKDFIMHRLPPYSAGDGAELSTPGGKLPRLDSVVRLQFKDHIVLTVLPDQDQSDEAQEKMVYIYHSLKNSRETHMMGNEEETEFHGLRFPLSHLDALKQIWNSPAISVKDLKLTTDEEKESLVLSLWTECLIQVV
# Sequence of Mina53 (Q8IUF8 whole entry): as above
substance,measurement,setting,value
"His-tagged Mina53 (Myc-induced nuclear antigen 53), wild type (from UniProt Q8IUF8 1-465) (enzyme)",Kd,[1],27.6 µM
pLeuGRme2aGKGGKGLGKGGAKKbio-NH2 [H4R3me2a-pLeu-biotin],"Enrichment of SND1, SMNDC1 and PRMT1 in pLeu-containing peptide sample",[2],enriched
SGR(Me1)GKGGKGLGKGGAKRHRKVGGK(Biotin) [H4R3me1],Dot-blot signal change with WT Mina53,[3],drastically decreased
same,Appearance of non-methylated peptide,[4]; H4R3me1 peptide as substrate,modest non-methylated peptide appearance
same,Dot-blot signal change with mutant Mina53,[5],not mutant Mina53
SGR(Me2s)GKGGKGLGKGGAKRHRKVGGK(Biotin) [H4R3me2s],Amount of peptide pulled down by Mina53,[6],in the smallest amount
SGR(Me2a)GKGGKGLGKGGAKRHRKVGGK(Biotin) [H4R3me2a],Dot-blot signal change with WT Mina53,[3],drastically decreased
same,Peptide peak shift (to mono-methylated peptide),[4]; WT Mina53,14 Da
same,turn-over rate (kcat),[7],0.37 ± 0.08 s⁻¹
same,Peptide peak shift with mutant Mina53,[8],not mutant Mina53
same,Dot-blot signal change with mutant Mina53,[5],not mutant Mina53
same,Binding affinity of mutant Mina53,[9],drastic loss of binding
APATGGV-Kme3-KPHRYRP(Biotin) [H3K36me3],Dot-blot signal change with WT Mina53,[3],modestly decreased
same,Dot-blot signal change with mutant Mina53,[5],not mutant Mina53
